Assay results: ChEMBL document CHEMBL3769392, “Synthesis, antiproliferative activities, and computational evaluation of novel isocoumarin and 3,4-dihydroisocoumarin derivatives” (Eur J Med Chem, 2016)
Values after ≈ are worked out from the molar mass of the structure shown.

Assays:
786-0 = assay: Antiproliferative activity against human 786-0 cells after 48 hrs by SRB assay; type: functional; settings: 786-0, 48 h
How it was run: (§1)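 Cells kept in RPMI 1640 with 5% FBS and 1% penicillin/streptomycin at 37 °C, 5% CO2, and used at passages 5–12. Seeded at 3 to 5 x 10^4 cells/mL and exposed 48 h to 0.25, 2.5, 25 and 250 µg/mL in DMSO/RPMI (final DMSO ≤ 0.25%). Doxorubicin 0.025–25 µg/mL served as positive control. Fixed with 50% TCA at T0 and at endpoint, SRB protein read at 540 nm. Growth was T0-corrected and GI50 taken by non-linear regression.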

NCI-H460 [1] = assay: Antiproliferative activity against human NCI-H460 cells after 48 hrs by SRB assay; type: functional; settings: NCI-H460, 48 h; how it was run: as §1
HaCaT [2] = assay: Selectivity index, ratio of GI50 for human HaCaT cells to GI50 for human MCF7 cells; type: functional
HaCaT [3] = assay: Selectivity index, ratio of GI50 for human HaCaT cells to GI50 for human HT-29 cells; type: functional
[4] = Antiproliferative activity against human PC3 cells after 48 hrs by SRB assay; type: functional; settings: PC-3, 48 h; how it was run: as §1
MCF7 = assay: Antiproliferative activity against human MCF7 cells after 48 hrs by SRB assay; type: functional; settings: MCF7, 48 h; how it was run: as §1
[5] = Antiproliferative activity against human NCI-ADR-RES cells after 48 hrs by SRB assay; type: functional; how it was run: as §1
HaCaT [6] = assay: Selectivity index, ratio of GI50 for human HaCaT cells to GI50 for human PC3 cells; type: functional
[7] = Cytotoxicity against human HaCaT cells after 48 hrs by SRB assay; type: cell-based; how it was run: as §1
HT-29 = assay: Antiproliferative activity against human HT-29 cells after 48 hrs by SRB assay; type: functional; settings: HT-29, 48 h; how it was run: as §1
U-251 = assay: Antiproliferative activity against human U251 cells after 48 hrs by SRB assay; type: functional; settings: U-251, 48 h; how it was run: as §1
NCI-H460 [8] = assay: Selectivity index, ratio of GI50 for human HaCaT cells to GI50 for human NCI-H460 cells; type: functional
HaCaT [9] = assay: Selectivity index, ratio of GI50 for human HaCaT cells to GI50 for human U251 cells; type: functional
HaCaT [10] = assay: Selectivity index, ratio of GI50 for human HaCaT cells to GI50 for human NCI-ADR-RES cells; type: functional
HaCaT [11] = assay: Selectivity index, ratio of GI50 for human HaCaT cells to GI50 for human 786-0 cells; type: functional

Row | Compound | GI50 (786-0) | GI50 (NCI-H460 [1]) | RatioGI50 (HaCaT [2]) | RatioGI50 (HaCaT [3]) | GI50 [4] | GI50 (MCF7) | GI50 [5] | RatioGI50 (HaCaT [6]) | GI50 at 48 h [7] | GI50 (HT-29) | GI50 (U-251) | RatioGI50 (NCI-H460 [8]) | RatioGI50 (HaCaT [9]) | RatioGI50 (HaCaT [10]) | RatioGI50 (HaCaT [11])
1 | O=c1oc(CO)cc2ccccc12 | ≥ 250 µg/mL | ≥ 250 µg/mL | 2.49 | 1.32 | 118 µg/mL (≈ 669 µM) | 89.3 µg/mL (≈ 507 µM) | ≥ 250 µg/mL | 1.88 | 222 µg/mL (≈ 1260 µM) | 168 µg/mL (≈ 956 µM) | ≥ 250 µg/mL |  |  |  | 
2 | COc1ccc2c(c1)C(=O)OC(CCCn1nnnc1-c1ccccc1)C2 (racemic) | ≥ 250 µg/mL | 211 µg/mL (≈ 578 µM) | >8.87 | >8.01 | 23.9 µg/mL (≈ 65.6 µM) | 28.2 µg/mL (≈ 77.4 µM) | 142 µg/mL (≈ 390 µM) | > 10.5 | ≥ 250 µg/mL | 31.2 µg/mL (≈ 85.6 µM) | 226 µg/mL (≈ 621 µM) | >1.19 | >2.29 | >1.76 | 
3 | O=C1OC(CO)Cc2ccccc21 (racemic) | ≥ 250 µg/mL | ≥ 250 µg/mL | >378.79 |  | ≥ 250 µg/mL | 0.66 µg/mL (≈ 3.7 µM) | ≥ 250 µg/mL |  | ≥ 250 µg/mL | ≥ 250 µg/mL | ≥ 250 µg/mL |  |  |  | 
4 | COc1ccc2c(c1)C(=O)OC(CCCSc1nnnn1-c1ccccc1)C2 (racemic) | ≥ 250 µg/mL | ≥ 250 µg/mL | >13.44 | >18.25 | 45.1 µg/mL (≈ 114 µM) | 18.6 µg/mL (≈ 46.9 µM) | 132 µg/mL (≈ 333 µM) | >5.54 | ≥ 250 µg/mL | 13.7 µg/mL (≈ 34.6 µM) | ≥ 250 µg/mL |  |  | >1.89 | 
5 | CCCCCOCCCC1Cc2ccc(OC)cc2C(=O)O1 (racemic) | 31.9 µg/mL (≈ 104 µM) | 33.7 µg/mL (≈ 110 µM) | 1 | 0.74 | 29.5 µg/mL (≈ 96.3 µM) | 32.3 µg/mL (≈ 105 µM) | 42.3 µg/mL (≈ 138 µM) | 1.09 | 32.3 µg/mL (≈ 105 µM) | 43.5 µg/mL (≈ 142 µM) | 32.2 µg/mL (≈ 105 µM) | 0.96 | 1 | 0.76 | 1.01
6 | CCCCCOCCCc1cc2ccc(OC)cc2c(=O)o1 | 25.5 µg/mL (≈ 83.8 µM) | 32 µg/mL (≈ 105 µM) | 0.92 | 0.19 | 8 µg/mL (≈ 26.3 µM) | 6 µg/mL (≈ 19.7 µM) | 7.4 µg/mL (≈ 24.3 µM) | 0.69 | 5.5 µg/mL (≈ 18.1 µM) | 28.3 µg/mL (≈ 93 µM) | 19.4 µg/mL (≈ 63.7 µM) | 0.17 | 0.28 | 0.74 | 0.22
7 | COc1ccc2cc(CCCO)oc(=O)c2c1 | 26.9 µg/mL (≈ 115 µM) | 29.1 µg/mL (≈ 124 µM) | 1.12 | 1 | 25.9 µg/mL (≈ 111 µM) | 25.8 µg/mL (≈ 110 µM) | 28.1 µg/mL (≈ 120 µM) | 1.12 | 29 µg/mL (≈ 124 µM) | 29.1 µg/mL (≈ 124 µM) | 28.9 µg/mL (≈ 123 µM) | 1 | 1 | 1.03 | 1.08
8 | COc1cccc2c1C(=O)c1c(O)c3c(c(O)c1C2=O)C[C@@](O)(C(=O)CO)C[C@@H]3O[C@H]1C[C@H](N)[C@H](O)[C@H](C)O1 [DOXORUBICIN] | 0.025 µg/mL (≈ 0.046 µM) | < 0.025 µg/mL |  |  | 0.085 µg/mL (≈ 0.156 µM) | < 0.025 µg/mL | 0.14 µg/mL (≈ 0.258 µM) |  | < 0.025 µg/mL | 0.13 µg/mL (≈ 0.239 µM) | < 0.025 µg/mL |  |  |  | 
